Measured values taken from ChEMBL document CHEMBL4765448, “Multiple biological active 4-aminopyrazoles containing trifluoromethyl and their 4-nitroso-precursors: Synthesis and evaluation” (Eur J Med Chem, 2020).
Values after ≈ are worked out from the molar mass of the structure shown. Active and inactive are the calls of the source. The calls are words filed in the database; no cut-off is given here.

Key:
[1] = system: Neisseria gonorrhoeae; assay: Antibacterial activity against Neisseria gonorrhoeae; assay type: functional
[2] = system: Escherichia coli; assay: Antibacterial activity against Escherichia coli; assay type: functional
[3] = system: Klebsiella pneumoniae; assay: Antibacterial activity against Klebsiella pneumoniae; assay type: functional
[4] = system: Citrobacter braakii; assay: Antibacterial activity against Citrobacter braakii; assay type: functional
[5] = system: Proteus vulgaris; assay: Antibacterial activity against Proteus vulgaris; assay type: functional
[6] = system: Serratia marcescens; assay: Antibacterial activity against Serratia marcescens; assay type: functional
[7] = system: Shigella flexneri; assay: Antibacterial activity against Shigella flexneri; assay type: functional
[8] = system: Pseudomonas aeruginosa; assay: Antibacterial activity against Pseudomonas aeruginosa; assay type: functional
[9] = system: Streptococcus pyogenes; assay: Antibacterial activity against Streptococcus pyogenes; assay type: functional
[10] = system: Staphylococcus aureus; assay: Antibacterial activity against Staphylococcus aureus; assay type: functional
[11] = system: Trichophyton rubrum; assay: Antifungal activity against Trichophyton rubrum; assay type: functional
[12] = system: Nannizzia gypsea; assay: Antifungal activity against Trichophyton gypseum; assay type: functional
[13] = system: Trichophyton tonsurans; assay: Antifungal activity against Trichophyton tonsurans; assay type: functional
[14] = system: Trichophyton violaceum; assay: Antifungal activity against Trichophyton violaceum; assay type: functional
[15] = system: Trichophyton interdigitale; assay: Antifungal activity against Trichophyton mentagrophytes var. interdigitale; assay type: functional
[16] = system: Epidermophyton floccosum; assay: Antifungal activity against Epidermophyton floccosum; assay type: functional
[17] = system: Microsporum canis; assay: Antifungal activity against Microsporum canis; assay type: functional
[18] = system: Candida albicans; assay: Antifungal activity against Candida albicans; assay type: functional
[19] = system: Rattus norvegicus; assay: Analgesic activity in rat assessed as prolongation of latency period at 25 mg/kg, ip measured after 1 hr by hot-plate test relative to control; assay type: functional, organism-based
Summary of the method: (§1)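 Hot-plate test in rats. Compounds were given by intraperitoneal injection. Latency was read at 1 h and, for some compounds, also at 2 h after dosing. Results are expressed as % prolongation of the latent period versus vehicle-treated control. Significance was given as p-values.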

[20] = system: Rattus norvegicus; assay: Antiinflammatory activity in rat model of carrageenan-induced paw edema assessed as inhibition of hind paw swelling at 25 mg/kg, ip measured after 5 hrs; assay type: functional, organism-based
[21] = Acute toxicity in mouse at 300 mg/kg, ip administered as single dose; assay type: organism-based; details: in vivo
Summary of the method: (§2)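 Mice, single intraperitoneal dose, following OECD Guideline for testing of chemicals; three mice per dose level; doses tested 10–300 mg/kg. Read-out is the number of survivors out of 3, used to estimate the expected LD50 range.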

[22] = Antioxidant activity assessed as trolox equivalent of ABTS radical scavenging activity measured after 1 hr by UV-vis spectrophotometric method; assay type: functional
Summary of the method: (§3)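 ABTS cation-radical decolorization was read spectrophotometrically as the fall in absorbance after 1 h. Trolox was the reference. TEAC was taken as the ratio of concentration-response slopes, test/Trolox, and IC50 was also derived. Data are mean ± SEM, n = 3.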

[23] = Antioxidant activity assessed as ABTS radical scavenging activity measured after 1 hr by UV-vis spectrophotometric method; assay type: functional; summary of the method: as §3
[24] = Antioxidant activity assessed as AAPH scavenging activity by measuring residual fluorescence at 10 uM measured at 1 min interval for 30 mins by ORAC fluorescein assay relative to control; assay type: functional
Summary of the method: (§4)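 ORAC-FL assay with fluorescein as the probe and AAPH as the peroxyl radical generator. The loss of fluorescence over time was followed, and the result is given as % fluorescence restored at 10 and 50 µM. Each value is the mean of two independent experiments.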

[25] = Antioxidant activity assessed as AAPH scavenging activity by measuring residual fluorescence at 50 uM measured at 1 min interval for 30 mins by ORAC fluorescein assay relative to control; assay type: functional; summary of the method: as §4
[26] = system: Erythrocyte; assay: Antioxidant activity in human erythrocytes assessed as protection against AAPH-induced hemolysis at 50 uM preincubated for 20 mins followed by AAPH addition and measured after 2 hrs by spectrophotometric method relative to control; assay type: functional; details: time 140 min, 2.333 h
Summary of the method: (§5)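 Erythrocyte hemolysis assay with AAPH as the free-radical initiator, testing 50 and 400 µM. Results are expressed as relative protection of membranes against oxidative damage, each the mean of two independent experiments.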

[27] = system: Erythrocyte; assay: Antioxidant activity in human erythrocytes assessed as protection against AAPH-induced hemolysis at 400 uM preincubated for 20 mins followed by AAPH addition and measured after 2 hrs by spectrophotometric method relative to control; assay type: functional; details: time 140 min, 2.333 h; summary of the method: as §5
[28] = system: HeLa; assay: Cytotoxicity against human HeLa cells; assay type: functional, cell-based; details: for IC50: Homo sapiens, HeLa, read-out: IC50
[29] = system: NHDF; assay: Cytotoxicity against HDF cells; assay type: cell-based, Homo sapiens
[30] = Selectivity index, ratio of IC50 for HDF cells to IC50 for human HeLa cells; assay type: toxicity; details: HDF cells versus HeLa cells, read-out: Ratio IC50
[31] = system: Rattus norvegicus; assay: Antiinflammatory activity in rat model of carrageenan-induced paw edema assessed as inhibition of hind paw swelling at 15 mg/kg, ip measured after 1 hr relative to control; assay type: functional
[32] = system: Rattus norvegicus; assay: Antiinflammatory activity in rat model of carrageenan-induced paw edema assessed as inhibition of hind paw swelling at 15 mg/kg, ip measured after 3 hrs relative to control; assay type: functional
[33] = system: Rattus norvegicus; assay: Analgesic activity in rat assessed as prolongation of latency period at 15 mg/kg, ip measured after 1 hr by hot-plate test relative to control; assay type: functional; summary of the method: as §1
[34] = system: Rattus norvegicus; assay: Analgesic activity in rat assessed as prolongation of latency period at 15 mg/kg, ip measured after 2 hrs by hot-plate test relative to control; assay type: functional; summary of the method: as §1
[35] = system: Rattus norvegicus; assay: Antiinflammatory activity in rat model of carrageenan-induced paw edema assessed as inhibition of hind paw swelling at 15 mg/kg, ip measured after 5 hrs; assay type: functional, organism-based
[36] = Acute toxicity in ip dosed mouse administered as single dose; assay type: organism-based; details: in vivo; summary of the method: as §2
[37] = system: Rattus norvegicus; assay: Antiinflammatory activity in rat model of carrageenan-induced paw edema assessed as inhibition of hind paw swelling at 10 mg/kg, ip measured after 1 hr relative to control; assay type: functional
[38] = system: Rattus norvegicus; assay: Antiinflammatory activity in rat model of carrageenan-induced paw edema assessed as inhibition of hind paw swelling at 10 mg/kg, ip measured after 3 hrs relative to control; assay type: functional
[39] = system: Rattus norvegicus; assay: Analgesic activity in rat assessed as prolongation of latency period at 10 mg/kg, ip measured after 1 hr by hot-plate test relative to control; assay type: functional; summary of the method: as §1
[40] = Acute toxicity in mouse at 70 mg/kg, ip administered as single dose; assay type: organism-based; details: in vivo; summary of the method: as §2
[41] = system: Mycobacterium tuberculosis; assay: Antitubercular activity against Mycobacterium tuberculosis H37Rv; assay type: functional
Summary of the method: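 Mycobacterium tuberculosis strain H37Rv; minimum inhibitory concentration (MIC) taken as the lowest level needed to inhibit bacterial growth; isoniazid and pyrazinamide served as reference drugs.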

[42] = Acute toxicity in mouse at 60 mg/kg, ip administered as single dose; assay type: organism-based; details: in vivo; summary of the method: as §2

Row | SMILES | MIC [1] [µg/mL] | MIC [2] [µg/mL] | MIC [3] [µg/mL] | MIC [4] [µg/mL] | MIC [5] [µg/mL] | MIC [6] [µg/mL] | MIC [7] [µg/mL] | MIC [8] [µg/mL] | MIC [9] [µg/mL] | MIC [10] [µg/mL] | MIC [11] [µg/mL] | MIC [12] [µg/mL] | MIC [13] [µg/mL] | MIC [14] [µg/mL] | MIC [15] [µg/mL] | MIC [16] [µg/mL] | MIC [17] [µg/mL] | MIC [18] [µg/mL] | Activity [21] | Activity [22] | other results
1 | Cc1ccc(-c2c(N=O)c(C(F)(F)F)nn2-c2ccc(S(N)(=O)=O)cc2)cc1 | 31.2 (≈ 76 µM) | > 250 | > 250 | > 250 | > 250 | > 250 | > 250 | > 250 | > 250 | > 250 | 200 (≈ 487 µM) | 200 (≈ 487 µM) | 200 (≈ 487 µM) | > 200 | 200 (≈ 487 µM) | 200 (≈ 487 µM) | 200 (≈ 487 µM) | > 200 | Non-Toxic |  | Activity [19]: inactive; Activity [20]: inactive
2 | Cc1ccc(C2=NN(c3ccc(S(N)(=O)=O)cc3)C(O)(C(F)(F)F)/C2=N/O)cc1 (stereo not given) |  |  |  |  |  |  |  |  |  |  |  |  |  |  |  |  |  |  | Non-Toxic | 0.48 equiv | IC50 [23]: 45.3 µM; Activity [24]: 38.5%; Activity [25]: 59.4%; fold change (FC) [26]: 1.09; fold change (FC) [27]: 1.08; Activity [28]: Dose-dependent effect; IC50 [28]: 7.23 µM; IC50 ([29]; Homo sapiens, NHDF, read-out: IC50): 99.3 µM; selectivity ratio [30]: 13.7; inhibition [31]: inactive; inhibition [32]: inactive; Activity [33]: 58.9%; Activity [34]: 96.55%; Activity [35]: Active; LD50 [36]: > 300 mg/kg
3 | O=C(O)Cc1ccccc1Nc1c(Cl)cccc1Cl [DICLOFENAC] |  |  |  |  |  |  |  |  |  |  |  |  |  |  |  |  |  |  |  |  | inhibition in vivo at 10 mg/kg [37]: 53.9%; inhibition in vivo at 10 mg/kg [38]: 61.8%; Activity [39]: 57.1%; Activity [40]: Non-Toxic
4 | Cl.Cn1nc(C(F)(F)F)c(N)c1-c1ccccc1 | > 250 | > 250 | > 250 | > 250 | > 250 | > 250 | > 250 | > 250 | > 250 | > 250 | 200 | > 200 | > 200 | 200 | > 200 | 200 | 200 | > 200 |  | inactive | MIC [41]: 12.5 µg/mL; Activity [24]: 38.2%; Activity [25]: 79%; fold change (FC) [26]: 1.19; fold change (FC) [27]: 1.11; Activity [28]: Dose-dependent effect; IC50 [28]: 0.074 µM; IC50 ([29]; nhdf): Not Active; selectivity ratio [30]: > 1350; inhibition in vivo at 15 mg/kg [31]: 54.3%; inhibition in vivo at 15 mg/kg [32]: 32.9%; Activity [33]: 100.74%; Activity [35]: Active; Activity [42]: Non-Toxic
